Screening results as filed in PubChem BioAssay.
TLR9-MyD88 inh = TLR9-MyD88 interaction inhibition | Q9NR96+Q99836 | 340,000 tested, 0.21% active | AID 504734 | inhibition, % at 4.98 µM | CHO BLA complementation TLR9-MyD88, CCF4 FRET ratio;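 active means inhibition above the mean over all tested compounds plus 3 SD, cut at about 21% in these data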;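 further: 0% = DMSO only wells and 100% = clavulanate BLA inhibitor control wells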
MC4R barr agon = activates human MC4R beta-arrestin recruitment; U2OS MC4R beta-arrestin complementation, luminescence; percent of melanotan II response, DMSO zero; activation, % at 8.9 µM; 360,000 tested, 0.98% active;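 active means activation above a per-plate cutoff, the mean activation of sample wells on that plate plus 3 SD, cut at about 8% in these data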
MIN6 prolif = inducers of beta-cell replication in MIN6 cells. MIN6 cells proliferation, ATPlite luminescence, 48 h; cells starved in 0.2% serum; 100% = growth in 10% serum. proliferation, % at 10 µM. 330,000 tested, 0.29% active. AID 2380;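 active means compounds whose signal lies at least 3.5 SD above the mean of all wells on their plate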;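 further: 0% = DMSO-treated cells in low-serum medium and 100% = 10% serum control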
NOD2 RIPK2 PPI = inhibitors of human NOD2-RIPK2 interaction; CHO BLA complementation NOD2-RIPK2, CCF4 ratio; inhibition, % at 4.98 µM; 360,000 tested, 0.38% active; in the data active means inhibition above about 21%;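 further: 0% = vehicle only and 100% = reference blocker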
TLR4-MyD88 BLA = blocks binding of human TLR4 to MyD88 | O00206+Q99836 | HeLa CL3-4 TLR4/MyD88 BLA complementation, FRET ratio | inhibition, % at 8.4 µM | 200,000 tested, 0.18% active; in the data active means inhibition above about 25%;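 further: 0% = vehicle and 100% = reference inhibitor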
Target sequence (O00206 whole entry, looked up): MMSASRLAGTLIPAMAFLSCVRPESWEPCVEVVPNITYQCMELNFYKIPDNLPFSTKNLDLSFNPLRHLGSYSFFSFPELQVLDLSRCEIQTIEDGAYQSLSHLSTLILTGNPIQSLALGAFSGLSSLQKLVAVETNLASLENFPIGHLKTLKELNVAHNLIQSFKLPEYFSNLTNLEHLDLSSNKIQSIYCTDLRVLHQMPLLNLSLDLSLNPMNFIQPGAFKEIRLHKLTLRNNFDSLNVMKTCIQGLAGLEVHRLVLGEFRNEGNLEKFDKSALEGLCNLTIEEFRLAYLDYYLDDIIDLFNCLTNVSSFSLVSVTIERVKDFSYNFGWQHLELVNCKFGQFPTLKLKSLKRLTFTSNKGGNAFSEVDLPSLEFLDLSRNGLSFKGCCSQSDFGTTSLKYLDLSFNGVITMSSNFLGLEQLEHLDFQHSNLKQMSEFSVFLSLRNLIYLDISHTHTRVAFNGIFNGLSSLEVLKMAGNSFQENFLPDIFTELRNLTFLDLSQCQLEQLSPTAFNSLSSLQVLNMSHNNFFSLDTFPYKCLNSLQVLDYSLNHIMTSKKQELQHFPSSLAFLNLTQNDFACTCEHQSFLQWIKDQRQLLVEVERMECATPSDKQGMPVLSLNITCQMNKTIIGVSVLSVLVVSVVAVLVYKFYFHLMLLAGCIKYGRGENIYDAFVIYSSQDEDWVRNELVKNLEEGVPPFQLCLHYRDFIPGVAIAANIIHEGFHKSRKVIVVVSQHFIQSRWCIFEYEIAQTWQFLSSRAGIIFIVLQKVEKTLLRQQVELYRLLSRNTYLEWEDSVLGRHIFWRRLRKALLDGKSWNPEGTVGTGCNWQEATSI
Target sequence (Q99836 whole entry, looked up): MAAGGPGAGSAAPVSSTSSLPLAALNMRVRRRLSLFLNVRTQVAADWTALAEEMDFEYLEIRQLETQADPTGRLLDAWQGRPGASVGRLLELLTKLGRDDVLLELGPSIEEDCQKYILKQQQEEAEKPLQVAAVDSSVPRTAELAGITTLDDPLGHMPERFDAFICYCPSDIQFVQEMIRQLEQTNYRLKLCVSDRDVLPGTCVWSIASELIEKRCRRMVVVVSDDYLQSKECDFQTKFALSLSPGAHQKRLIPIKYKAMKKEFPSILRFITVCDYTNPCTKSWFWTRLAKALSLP
MC4R antag cAMP = blocks human MC4R cAMP signaling; 360,000 tested, 0.48% active; inhibition, % at 6.5 µM; AID 540295; MC4R-expressing cells, MTII-stimulated cAMP, LANCE TR-FRET;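 active means inhibition above its plate's cutoff, the mean of tested wells on that plate plus 3 SD, cut at about 29% in these data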;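 further: 0% = Melanotan II alone and 100% = Melanotan II plus saturating MCL0020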
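System – human MC4R-expressing U2OS cells · Also added – Melanotan II · Dosing – one concentration, 6.5 µM nominal · Timing – 30-min compound, 1-h challenge, 1-h detection, room temperature · Measured by – Eu-cAMP/anti-cAMP TR-FRET, emission 671 nm · Replicates – singlicate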
MC4R barr ag = human MC4R beta-arrestin agonism confirmation | activation, % at 8.9 µM | shares compounds with MC4R barr agon | 2,400 tested, 31% active | U2OS MC4R beta-arrestin recruitment, luminescence; scaled DMSO 0%, Melanotan II 100% | AID 602192;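 active means mean activation across replicates above the hit cutoff set in the earlier primary screen, cut at about 8% in these data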
MOR-DOR barr ag = activates mu-delta opioid heterodimer, MC4R agonist counter-screen | 2,400 tested, 5.8% active | shares compounds with MC4R barr agon | activation, % at 9.2 µM | AID 602194 | U2OS PathHunter beta-arrestin, beta-gal luminescence; percent of deltorphin B response, DMSO zero;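 active means mean activation across replicates exceeds the hit threshold derived in the earlier primary screen, cut at about 18% in these data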;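 further: 100% = deltorphin B at 0.9 µM final and 0% = DMSO alone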
Starred values were filed as active, the others as inactive; . = not tested or not shown; ! = a repeat was not active. Compounds with a hit are over-represented: about 2.1% of the library has one in this group of screens.

SMILES	TLR9-MyD88 inh	MC4R barr agon	MIN6 prolif	NOD2 RIPK2 PPI	TLR4-MyD88 BLA	MC4R antag cAMP	MC4R barr ag	MOR-DOR barr ag
O=C1CC(SC(=Nc2ccccc2)Nc2ccccc2)C(=O)N1c1ccc(Cl)cc1 (configuration not stated)	-0.9	12.5*	-1.2	-0.7	-3.6	10.5	-1.2	8.6
CCCOc1ccc(C(=O)NC2CCSc3ccccc32)cc1 (configuration not stated)	-11.2	17.0*	-5.4	-3.2	.	7.5	1.4	6.5
COc1ccc(/C=C/C2=CC(C)(C)NC(=S)N2)cc1OC	-2.3	-1.1	-0.5	4.1	-0.8	-9.2	.	.
S=C(NCCCN1CCOCC1)Nc1cccc(-c2nnc3n2CCCCC3)c1	13.4	3.3	0.1	6.5	-16.6	1.2	.	.
CCN(CC)c1ccc(/C=N/N2C(C)CCCC2C)c(O)c1 (configuration not stated)	3.3	0.4	-0.8	-8.4	.	-7.0	.	.
O=C(CNS(=O)(=O)c1cccc(Cl)c1)Nc1ccc(-c2nc3ccccc3s2)cc1	-0.8	4.9	0.0	-2.1	0.6	6.7	.	.
CCN(c1ccc(OC)cc1)S(=O)(=O)c1nnc(NC(=O)C2CCCCC2)s1	-0.1	11.6*	-0.3	1.9	.	4.0	1.1	7.2
Cc1ccc(NCC(=O)N/N=C/c2cccc(Oc3ccccc3)c2)cc1	-10.5	23.6*	-5.7	-5.7	9.1	-0.7	3.7	3.3
COc1ccc(S(=O)(=O)N2CCCCC2)cc1NC(=O)Cc1cccc(C(F)(F)F)c1	0.2	4.7	-2.6	-2.8	.	8.0	.	.
COc1cccc(CNC(=O)CCCn2nc(C)n3c(cc4sccc43)c2=O)c1	0.5	-0.6	3.4	-6.4	.	0.7	.	.
Cc1ccc(C)c(OCCCNCc2ccccc2)c1	-4.5	6.6	-2.5	4.6	.	16.6	.	.
O=C(NCC1OCCc2ccccc21)c1cc(COc2ccc(F)cc2Cl)on1 (configuration not stated)	5.6	14.5*	-1.6	-7.4	-4.7	-1.3	5.8	7.5
Cc1ccc(NC(=O)Cn2c(/C=C/c3ccccc3)nc3ccccc32)cc1C	-10.2	17.0*	-5.8	1.7	-2.9	13.8	-1.1	.
CC(C)CCCCCCCCCCCCC(=O)NCC(=O)NC1C(C)OC(Nc2ncnc3nc[nH]c23)C(O)C1O (configuration not stated)	3.7	16.4*	.	-16.9	.	6.5	10.9*	27.7*
CCOc1cc(CNCCc2ccc(S(N)(=O)=O)cc2)ccc1OCc1ccc(Cl)cc1	-0.2	12.1*	-4.0	14.9	9.1	3.0	70.6*	58.3*
C/C(=N/NC(=O)Nc1ccccc1)c1ccc(C)cc1	-8.2	10.8*	-0.1	-9.9	-10.3	1.9	-1.2	2.7
Cc1ccc(C(C)(C)C)cc1S(=O)(=O)N1CC(=O)Nc2ccccc21	-2.4	1.5	-0.4	-3.4	.	-6.5	.	.
CCOC(=O)c1ccc(Nc2nc(-c3cccnc3)nc3ccccc23)cc1	3.3	56.9*	-3.1	-1.1	-13.2	10.8	0.0	6.7
CCOC(=O)COc1c(Br)cc(/C=C2\SC(=O)N(CC(=O)N3CCCC3)C2=O)cc1OC	-4.5	-0.1	-4.4	7.4	9.7	25.4	.	.
Cc1cccc(C(=O)OCC(=O)c2ccc3c(c2)OCO3)c1O	-16.5	-0.7	-4.0	-9.8	.	-0.2	.	.
Cc1cc(C)nc(N(C#N)CCOc2ccccc2)n1	-0.3	1.3	-2.6	-4.4	-6.0	-0.6	.	.
Cc1cccc(N2CCN(C3=NC(=O)/C(=C\c4cn[nH]c4-c4ccccc4)S3)CC2)c1	-1.3	16.4*	-0.2	-8.7	-2.6	8.6	5.7	5.7
O=C(CCN1C(=O)/C(=C\c2ccccc2)SC1=S)NNC(=O)c1ccccc1O	-11.9	10.3*	-0.6	10.6	.	-1.5	3.5	2.8
O=S(=O)(c1ccc2nc(-c3ccccc3)[nH]c2c1)N1CCN(c2cccc(Cl)c2)CC1	-4.7	15.2*	0.1	8.6	-3.6	5.1	4.6	7.9
Cn1c(=O)n(C)c2cc(N3CCCCC3)c(NC(=O)c3ccccc3)cc21	3.5	-1.9	-3.5	1.8	.	-1.6	.	.
SMILES	TLR9-MyD88 inh	MC4R barr agon	MIN6 prolif	NOD2 RIPK2 PPI	TLR4-MyD88 BLA	MC4R antag cAMP	MC4R barr ag	MOR-DOR barr ag
O=C1OC(Sc2ccccc2)(c2ccccc2)c2ccccc21 (configuration not stated)	-4.8	1.2	.	0.6	.	10.2	.	.
COc1ccc(C(=O)C(CN2CCCC2)c2ccccc2)cc1 (configuration not stated)	1.4	0.0	-3.1	8.6	-10.9	0.5	.	.
CCCOc1c(Br)cc(C(=O)NCC)cc1OC	3.3	-0.6	2.2	9.1	0.2	-1.8	.	.
O=C(Nc1cnn(C23CC4CC(CC(C4)C2)C3)c1)c1cc(-c2ccccc2)on1	-2.8	11.8*	-2.6	-17.2	2.1	0.3	0.3	1.9
CC1(C)CC(Cc2ccccc2C(F)(F)F)N(C(=O)OC(C)(C)C)C1 (configuration not stated)	.	.	.	10.6	.	.	.	.
CCN(CC)S(=O)(=O)c1ccc(N2CCCCC2)c(NC(=O)/C(C#N)=C/c2ccc(OC)cc2)c1	-5.7	-0.7	1.8	-7.9	2.5	6.1	.	.
CC(C)CN(C(=O)COC(=O)c1cccnc1Cl)c1c(N)n(Cc2ccccc2)c(=O)[nH]c1=O	4.1	-1.2	-3.0	-1.3	.	4.3	.	.
COc1ccc(COc2ccsc2C(=O)Nc2ccc(Cl)c(Cl)c2)cc1	-5.0	11.7*	-3.5	5.7	6.3	-6.4	25.2*	2.9
CC1CCCN(c2nc(N(C)c3ccccc3)nc(N)c2[N+](=O)[O-])C1 (configuration not stated)	8.3	1.4	-1.2	-5.7	.	15.8	.	.
COc1ccc(N=c2oc3c(OC)cccc3cc2C(=O)NCc2ccco2)c(OC)c1	-4.9	31.6*	-3.0	1.6	4.1	17.1	12.8*	24.6*
COc1ccc2c(c1)c1nc3ccccc3nc1n2Cc1ccc(OC)c(OC)c1	9.8	11.3*	.	7.0	4.2	7.3	0.6	2.9
O=C(Cc1cccs1)Nc1cccc(-c2nc3cc4ccccc4cc3[nH]2)c1	-0.2	10.6*	.	4.5	-7.1	19.4	13.9*	5.7
COc1ccc(NC(=O)COC(=O)c2cc(SC)ccc2Cl)c(OC)c1	-4.7	22.2*	-0.6	6.4	8.9	7.0	9.1*	12.2
